Assay results published in ChEMBL document CHEMBL1811765, “Synthesis, biological evaluation, and molecular modeling of cinnamic acyl sulfonamide derivatives as novel antitubulin agents” (Bioorg Med Chem, 2011).
Converted amounts (≈) assume the structure as drawn.

Experiments:
[1] = Inhibition of bovine brain tubulin polymerization after 20 mins by turbidimetric analysis; parameters: species or system Bos taurus
Summary of the method: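 Tubulin at 10 µM in glutamate buffer was preincubated with varying compound concentrations at 30 °C, then cooled to 0 °C. GTP was added, the mix moved to 0 °C cuvettes and warmed to 30 °C, and assembly was followed turbidimetrically.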

B16-F10 [2] = assay: Antiproliferative activity against mouse B16F10 cells after 48 hrs by MTT based ELISA assay; format: functional, cell-based; conditions: B16-F10, 48 h
Summary of the method: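 B16-F10 cells grown to log phase in RPMI 1640 with 10% FBS, seeded at 2 × 10⁴ cells/mL and incubated 24 h at 37 °C, 5% CO₂ before treatment. Read-out was absorbance at 570 nm after an overnight incubation at 37 °C. Three replicate wells per concentration, each assay run at least three times. IC50 reported.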

B16-F10 [3] = assay: Cell cycle arrest in mouse B16F10 cells assessed as accumulation at S phase at 1 ug/ml after 24 hrs by flow cytometry analysis (reference value: 9.40%); format: functional
B16-F10 [4] = assay: Cell cycle arrest in mouse B16F10 cells assessed as accumulation at G2/M phase at 1 ug/ml after 24 hrs by flow cytometry analysis (reference value: 17.03%); format: functional
B16-F10 [5] = assay: Cell cycle arrest in mouse B16F10 cells assessed as accumulation at G0/G1 phase at 1 ug/ml after 24 hrs by flow cytometry analysis (reference value: 48.57%); format: functional
B16-F10 [6] = assay: Cell cycle arrest in mouse B16F10 cells assessed as accumulation at G0/G1 phase at 5 ug/ml after 24 hrs by flow cytometry analysis (reference value: 48.57%); format: functional
B16-F10 [7] = assay: Cell cycle arrest in mouse B16F10 cells assessed as accumulation at S phase at 5 ug/ml after 24 hrs by flow cytometry analysis (reference value: 9.40%); format: functional
B16-F10 [8] = assay: Cell cycle arrest in mouse B16F10 cells assessed as accumulation at G2/M phase at 5 ug/ml after 24 hrs by flow cytometry analysis (reference value: 17.03%); format: functional

`COc1ccc(/C=C/C(=O)NS(=O)(=O)c2ccccc2)cc1` showed an IC50 [1] of 160 µg/mL (≈ 504 µM) and an IC50 (B16-F10 [2]) of 13.2 µg/mL (≈ 41.6 µM).
`O=C(/C=C/c1ccc([N+](=O)[O-])cc1)NS(=O)(=O)c1ccc(Cl)cc1` showed an IC50 [1] of 134 µg/mL (≈ 365 µM) and an IC50 (B16-F10 [2]) of 13.7 µg/mL (≈ 37.4 µM).
`O=C(/C=C/c1ccccc1)NS(=O)(=O)c1ccc(Br)cc1` gave an IC50 [1] of 63 µg/mL (≈ 172 µM) and an IC50 (B16-F10 [2]) of 3.9 µg/mL (≈ 10.6 µM).
Molecule `O=C(/C=C/c1ccccc1[N+](=O)[O-])NS(=O)(=O)c1ccc(Cl)cc1` has an IC50 [1] of 78 µg/mL (≈ 213 µM) and an IC50 (B16-F10 [2]) of 6.6 µg/mL (≈ 18 µM).
With `O=C(/C=C/c1ccc(F)cc1)NS(=O)(=O)c1ccc(Br)cc1` the IC50 [1] was 14.7 µg/mL (≈ 38.3 µM) and the IC50 (B16-F10 [2]) was 2.8 µg/mL (≈ 7.29 µM).
With `Cc1ccc(S(=O)(=O)NC(=O)/C=C/c2ccc([N+](=O)[O-])cc2)cc1` the IC50 [1] was 151 µg/mL (≈ 436 µM) and the IC50 (B16-F10 [2]) was 13.5 µg/mL (≈ 39 µM).
Molecule `COc1cc2c(c(OC)c1OC)-c1ccc(OC)c(=O)cc1[C@@H](NC(C)=O)CC2` [COLCHICINE] has an Activity (B16-F10 [3]) of 1.3%, an Activity (B16-F10 [4]) of 61.11% and an Activity (B16-F10 [5]) of 1.58%.
`O=C(/C=C/c1ccc([N+](=O)[O-])cc1)NS(=O)(=O)c1ccc(Br)cc1` gave an IC50 [1] of 163 µg/mL (≈ 396 µM) and an IC50 (B16-F10 [2]) of 13.9 µg/mL (≈ 33.8 µM).
In the case of `O=C(/C=C/c1ccc(Cl)cc1)NS(=O)(=O)c1ccc(F)cc1`, the IC50 [1] is reported as 8.9 µg/mL (≈ 26.2 µM) and the IC50 (B16-F10 [2]) is reported as 2 µg/mL (≈ 5.89 µM).
Work on `O=C(/C=C/c1ccccc1[N+](=O)[O-])NS(=O)(=O)c1ccc(Br)cc1` yielded an IC50 [1] of 134 µg/mL (≈ 326 µM) and an IC50 (B16-F10 [2]) of 12.6 µg/mL (≈ 30.6 µM).
Molecule `O=C(/C=C/c1ccc(Cl)cc1)NS(=O)(=O)c1ccc(Br)cc1` has an IC50 [1] of 10.8 µg/mL (≈ 27 µM) and an IC50 (B16-F10 [2]) of 2.8 µg/mL (≈ 6.99 µM).
`O=C(/C=C/c1ccc(Br)cc1)NS(=O)(=O)c1ccc(F)cc1` showed an IC50 [1] of 3.8 µg/mL (≈ 9.89 µM) and an IC50 (B16-F10 [2]) of 1.2 µg/mL (≈ 3.12 µM).
For `O=C(/C=C/c1ccccc1[N+](=O)[O-])NS(=O)(=O)c1ccc(F)cc1`, the IC50 [1] was 69 µg/mL (≈ 197 µM) and the IC50 (B16-F10 [2]) was 6 µg/mL (≈ 17.1 µM).
`Cc1ccc(S(=O)(=O)NC(=O)/C=C/c2ccc(Br)cc2)cc1` showed an IC50 [1] of 137 µg/mL (≈ 360 µM) and an IC50 (B16-F10 [2]) of 12.1 µg/mL (≈ 31.8 µM).
`O=C(/C=C/c1ccc(Cl)cc1)NS(=O)(=O)c1ccccc1` showed an IC50 [1] of 15.3 µg/mL (≈ 47.5 µM) and an IC50 (B16-F10 [2]) of 2.2 µg/mL (≈ 6.84 µM).
With `COc1ccc(/C=C\c2cc(OC)c(OC)c(OC)c2)cc1O` [COMBRETASTATIN A4] the IC50 [1] was 0.7 µg/mL (≈ 2.21 µM).
Molecule `CN(C)c1ccc(/C=C/C(=O)NS(=O)(=O)c2ccc(F)cc2)cc1` has an IC50 [1] of 10 µg/mL (≈ 28.7 µM) and an IC50 (B16-F10 [2]) of 2.3 µg/mL (≈ 6.6 µM).
For `Cc1ccc(S(=O)(=O)NC(=O)/C=C/c2ccc(F)cc2)cc1`, the IC50 [1] was 40 µg/mL (≈ 125 µM) and the IC50 (B16-F10 [2]) was 4.8 µg/mL (≈ 15 µM).
`O=C(/C=C/c1ccc(Br)cc1)NS(=O)(=O)c1ccccc1` showed an IC50 [1] of 74 µg/mL (≈ 202 µM) and an IC50 (B16-F10 [2]) of 3.9 µg/mL (≈ 10.6 µM).
In the case of `Cc1ccc(S(=O)(=O)NC(=O)/C=C/c2ccc(Cl)cc2)cc1`, the IC50 [1] is reported as 30 µg/mL (≈ 89.3 µM) and the IC50 (B16-F10 [2]) is reported as 4.6 µg/mL (≈ 13.7 µM).
Work on `O=C(/C=C/c1ccc(Cl)cc1)NS(=O)(=O)c1ccc(Cl)cc1` yielded an IC50 [1] of 9.3 µg/mL (≈ 26.1 µM) and an IC50 (B16-F10 [2]) of 2.5 µg/mL (≈ 7.02 µM).
Molecule `COc1ccc(/C=C/C(=O)NS(=O)(=O)c2ccc(Br)cc2)cc1` has an IC50 [1] of 53 µg/mL (≈ 134 µM) and an IC50 (B16-F10 [2]) of 5.8 µg/mL (≈ 14.6 µM).
With `O=C(/C=C/c1ccc(Br)cc1)NS(=O)(=O)c1ccc(Cl)cc1` the IC50 [1] was 55 µg/mL (≈ 137 µM) and the IC50 (B16-F10 [2]) was 5.2 µg/mL (≈ 13 µM).
For `Cc1ccc(S(=O)(=O)NC(=O)/C=C/c2ccccc2[N+](=O)[O-])cc1`, the IC50 [1] was 102 µg/mL (≈ 294 µM) and the IC50 (B16-F10 [2]) was 10.3 µg/mL (≈ 29.7 µM).
Molecule `CN(C)c1ccc(/C=C/C(=O)NS(=O)(=O)c2ccc(Br)cc2)cc1` has an IC50 [1] of 34 µg/mL (≈ 83.1 µM) and an IC50 (B16-F10 [2]) of 4.2 µg/mL (≈ 10.3 µM).
In the case of `O=C(/C=C/c1ccccc1)NS(=O)(=O)c1ccc(F)cc1`, the IC50 [1] is reported as 4.5 µg/mL (≈ 14.7 µM) and the IC50 (B16-F10 [2]) is reported as 2.1 µg/mL (≈ 6.88 µM).
`O=C(/C=C/c1ccc(Br)cc1)NS(=O)(=O)c1ccc(Br)cc1` showed an IC50 [1] of 53 µg/mL (≈ 119 µM) and an IC50 (B16-F10 [2]) of 5.1 µg/mL (≈ 11.5 µM).
Work on `O=C(/C=C/c1ccc(F)cc1)NS(=O)(=O)c1ccc(F)cc1` yielded an IC50 [1] of 2.4 µg/mL (≈ 7.42 µM), an IC50 (B16-F10 [2]) of 0.8 µg/mL (≈ 2.47 µM) and an Activity (B16-F10 [3]) of 9.08%. The Activity (B16-F10 [6]) was 5.65%, the Activity (B16-F10 [7]) was 4.22% and the Activity (B16-F10 [4]) was 30.21%. The Activity (B16-F10 [5]) was 26.7% and the Activity (B16-F10 [8]) was 49%.
`COc1ccc(/C=C/C(=O)NS(=O)(=O)c2ccc(C)cc2)cc1` gave an IC50 [1] of 146 µg/mL (≈ 441 µM) and an IC50 (B16-F10 [2]) of 12.2 µg/mL (≈ 36.8 µM).
Work on `CN(C)c1ccc(/C=C/C(=O)NS(=O)(=O)c2ccccc2)cc1` yielded an IC50 [1] of 26 µg/mL (≈ 78.7 µM) and an IC50 (B16-F10 [2]) of 2.3 µg/mL (≈ 6.96 µM).
Molecule `CN(C)c1ccc(/C=C/C(=O)NS(=O)(=O)c2ccc(Cl)cc2)cc1` has an IC50 [1] of 14 µg/mL (≈ 38.4 µM) and an IC50 (B16-F10 [2]) of 2.8 µg/mL (≈ 7.67 µM).
Molecule `O=C(/C=C/c1ccccc1[N+](=O)[O-])NS(=O)(=O)c1ccccc1` has an IC50 [1] of 74 µg/mL (≈ 223 µM) and an IC50 (B16-F10 [2]) of 6 µg/mL (≈ 18.1 µM).
Work on `COc1ccc(/C=C/C(=O)NS(=O)(=O)c2ccc(Cl)cc2)cc1` yielded an IC50 [1] of 52 µg/mL (≈ 148 µM) and an IC50 (B16-F10 [2]) of 5.3 µg/mL (≈ 15.1 µM).
For `O=C(/C=C/c1ccc(F)cc1)NS(=O)(=O)c1ccc(Cl)cc1`, the IC50 [1] was 4.5 µg/mL (≈ 13.2 µM) and the IC50 (B16-F10 [2]) was 2.6 µg/mL (≈ 7.65 µM).
For `O=C(/C=C/c1ccc([N+](=O)[O-])cc1)NS(=O)(=O)c1ccc(F)cc1`, the IC50 [1] was 6.3 µg/mL (≈ 18 µM) and the IC50 (B16-F10 [2]) was 2.2 µg/mL (≈ 6.28 µM).
`O=C(/C=C/c1ccccc1)NS(=O)(=O)c1ccccc1` showed an IC50 [1] of 37 µg/mL (≈ 129 µM) and an IC50 (B16-F10 [2]) of 3.5 µg/mL (≈ 12.2 µM).
With `Cc1ccc(S(=O)(=O)NC(=O)/C=C/c2ccccc2)cc1` the IC50 [1] was 152 µg/mL (≈ 504 µM) and the IC50 (B16-F10 [2]) was 13.8 µg/mL (≈ 45.8 µM).
Molecule `COc1ccc(/C=C/C(=O)NS(=O)(=O)c2ccc(F)cc2)cc1` has an IC50 [1] of 45 µg/mL (≈ 134 µM) and an IC50 (B16-F10 [2]) of 5.1 µg/mL (≈ 15.2 µM).
`O=C(/C=C/c1ccc([N+](=O)[O-])cc1)NS(=O)(=O)c1ccccc1` showed an IC50 [1] of 50 µg/mL (≈ 150 µM) and an IC50 (B16-F10 [2]) of 4.8 µg/mL (≈ 14.4 µM).
With `O=C(/C=C/c1ccccc1)NS(=O)(=O)c1ccc(Cl)cc1` the IC50 [1] was 14.8 µg/mL (≈ 46 µM) and the IC50 (B16-F10 [2]) was 2.2 µg/mL (≈ 6.84 µM).
Molecule `O=C(/C=C/c1ccc(F)cc1)NS(=O)(=O)c1ccccc1` has an IC50 [1] of 4.5 µg/mL (≈ 14.7 µM) and an IC50 (B16-F10 [2]) of 2.1 µg/mL (≈ 6.88 µM).
With `Cc1ccc(S(=O)(=O)NC(=O)/C=C/c2ccc(N(C)C)cc2)cc1` the IC50 [1] was 37 µg/mL (≈ 107 µM) and the IC50 (B16-F10 [2]) was 4.3 µg/mL (≈ 12.5 µM).
